Consider ten molecules from ChEMBL document CHEMBL1799968, “Dimethyl-diphenyl-propanamide derivatives as nonsteroidal dissociated glucocorticoid receptor agonists” (J Med Chem, 2010).

pEC50, pKi: −log10 of the molar value.

Test [1] has as its target T1, Glucocorticoid receptor (Homo sapiens, UniProt P04150).
T1 sequence (P04150 whole entry): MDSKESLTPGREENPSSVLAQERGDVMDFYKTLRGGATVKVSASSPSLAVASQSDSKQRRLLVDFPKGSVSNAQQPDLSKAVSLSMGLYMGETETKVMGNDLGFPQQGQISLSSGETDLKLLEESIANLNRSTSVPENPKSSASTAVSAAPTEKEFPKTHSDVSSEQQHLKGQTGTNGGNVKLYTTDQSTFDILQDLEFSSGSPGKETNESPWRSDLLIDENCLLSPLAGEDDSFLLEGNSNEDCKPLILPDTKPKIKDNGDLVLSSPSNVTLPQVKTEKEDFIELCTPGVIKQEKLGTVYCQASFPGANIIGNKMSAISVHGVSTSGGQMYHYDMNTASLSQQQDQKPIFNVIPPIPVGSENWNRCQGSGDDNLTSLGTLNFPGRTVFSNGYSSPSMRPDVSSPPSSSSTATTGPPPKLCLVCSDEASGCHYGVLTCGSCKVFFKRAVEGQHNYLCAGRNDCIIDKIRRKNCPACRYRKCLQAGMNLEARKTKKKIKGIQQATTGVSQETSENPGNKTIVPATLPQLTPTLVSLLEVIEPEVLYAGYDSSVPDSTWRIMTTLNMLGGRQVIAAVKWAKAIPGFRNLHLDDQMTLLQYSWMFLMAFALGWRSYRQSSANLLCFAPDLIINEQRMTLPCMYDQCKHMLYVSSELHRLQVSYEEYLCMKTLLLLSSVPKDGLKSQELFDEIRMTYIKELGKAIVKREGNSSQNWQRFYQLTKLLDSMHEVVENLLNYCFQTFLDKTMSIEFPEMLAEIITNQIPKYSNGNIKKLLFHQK
Put plainly: Transrepression activity of glucocorticoid receptor in human A549 cells expressing AP-1 assessed as inhibition of PMA-induced AP-1 activity by luciferase reporter gene assay. It is filed as cell-based.

Test [2] concerns the target T2, Glucocorticoid receptor (Homo sapiens) (UniProt P04150).
T2 sequence (whole entry): T1 sequence (P04150 whole entry)
Put plainly: Transrepression activity of glucocorticoid receptor in human A549 cells assessed as inhibition of IL1beta-stimulated NFkappaB-dependent E-selectin transcription by luciferase reporter gene assay relative to Dexamethasone. Type of test: cell-based.

The target in test [3] is T2, Glucocorticoid receptor (Homo sapiens). In words: Transrepression activity of glucocorticoid receptor in human A549 cells expressing AP-1 assessed as inhibition of PMA-induced AP-1 activity by luciferase reporter gene assay relative to Dexamethasone. It is filed as cell-based. The method, boiled down: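 Human A549 lung epithelial cells stably transfected with a 5×AP-1 response element luciferase reporter. AP-1 was induced with PMA (15 ng/mL), and inhibition was read as decreased luciferase.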

Test [4] has as its target T1, Glucocorticoid receptor. Put plainly: Transrepression activity of glucocorticoid receptor in human A549 cells assessed as inhibition of IL1beta-stimulated NFkappaB-dependent E-selectin transcription by luciferase reporter gene assay. Type of test: cell-based.
Test [5] addresses T1, Glucocorticoid receptor. Put plainly: Transactivation activity at glucocorticoid receptor in human 13D3/Huh7 cells assessed as induction of tyrosine aminotransferase activity after 24 hrs. It is filed as cell-based, Huh-7.
Test [6] addresses T1, Glucocorticoid receptor. In words: Displacement of GS-red from GRapha by fluorescence polarization assay.
Test [7] concerns the target T1, Glucocorticoid receptor. In words: Transactivation activity of glucocorticoid receptor ligand binding domain expressed in human NP-1 Hela cells co-expressing GAL4 DNA binding domain by luciferase reporter gene assay. Type of test: cell-based.
A further test addresses T3, Progesterone receptor (Homo sapiens, UniProt P06401).
T3 sequence (P06401 whole entry): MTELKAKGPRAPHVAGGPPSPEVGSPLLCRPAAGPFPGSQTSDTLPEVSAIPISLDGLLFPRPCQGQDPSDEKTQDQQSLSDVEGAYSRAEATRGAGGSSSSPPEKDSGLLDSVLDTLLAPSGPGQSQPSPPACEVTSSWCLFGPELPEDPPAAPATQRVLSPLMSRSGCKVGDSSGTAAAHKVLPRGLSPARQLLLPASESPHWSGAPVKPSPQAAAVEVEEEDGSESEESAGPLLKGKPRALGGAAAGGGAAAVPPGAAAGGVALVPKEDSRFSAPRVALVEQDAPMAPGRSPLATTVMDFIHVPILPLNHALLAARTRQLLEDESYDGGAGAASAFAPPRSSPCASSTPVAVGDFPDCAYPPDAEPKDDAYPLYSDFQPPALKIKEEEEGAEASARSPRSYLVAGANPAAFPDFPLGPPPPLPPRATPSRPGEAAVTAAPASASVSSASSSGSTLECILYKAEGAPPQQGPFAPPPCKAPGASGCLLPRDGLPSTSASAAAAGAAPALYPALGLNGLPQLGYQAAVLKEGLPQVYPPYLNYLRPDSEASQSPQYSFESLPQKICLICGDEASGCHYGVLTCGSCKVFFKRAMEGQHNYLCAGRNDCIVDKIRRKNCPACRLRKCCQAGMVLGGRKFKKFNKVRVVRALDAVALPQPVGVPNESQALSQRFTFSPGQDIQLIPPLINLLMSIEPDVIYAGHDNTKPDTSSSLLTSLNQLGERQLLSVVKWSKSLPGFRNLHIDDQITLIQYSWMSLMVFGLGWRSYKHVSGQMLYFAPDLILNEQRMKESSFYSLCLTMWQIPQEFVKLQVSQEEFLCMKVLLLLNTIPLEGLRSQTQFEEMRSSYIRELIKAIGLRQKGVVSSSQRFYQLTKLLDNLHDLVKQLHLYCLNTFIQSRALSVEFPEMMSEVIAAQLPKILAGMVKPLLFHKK
Put plainly: Binding affinity to progesterone receptor by fluorescence polarization assay. The method, boiled down:
(§1)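 Fluorescence polarization competition of test compound against a fluorescently labelled ligand for binding to full-length receptor or its ligand-binding domain.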

The target in the next test is T4, Androgen receptor (Homo sapiens, UniProt P10275).
T4 sequence (P10275 whole entry): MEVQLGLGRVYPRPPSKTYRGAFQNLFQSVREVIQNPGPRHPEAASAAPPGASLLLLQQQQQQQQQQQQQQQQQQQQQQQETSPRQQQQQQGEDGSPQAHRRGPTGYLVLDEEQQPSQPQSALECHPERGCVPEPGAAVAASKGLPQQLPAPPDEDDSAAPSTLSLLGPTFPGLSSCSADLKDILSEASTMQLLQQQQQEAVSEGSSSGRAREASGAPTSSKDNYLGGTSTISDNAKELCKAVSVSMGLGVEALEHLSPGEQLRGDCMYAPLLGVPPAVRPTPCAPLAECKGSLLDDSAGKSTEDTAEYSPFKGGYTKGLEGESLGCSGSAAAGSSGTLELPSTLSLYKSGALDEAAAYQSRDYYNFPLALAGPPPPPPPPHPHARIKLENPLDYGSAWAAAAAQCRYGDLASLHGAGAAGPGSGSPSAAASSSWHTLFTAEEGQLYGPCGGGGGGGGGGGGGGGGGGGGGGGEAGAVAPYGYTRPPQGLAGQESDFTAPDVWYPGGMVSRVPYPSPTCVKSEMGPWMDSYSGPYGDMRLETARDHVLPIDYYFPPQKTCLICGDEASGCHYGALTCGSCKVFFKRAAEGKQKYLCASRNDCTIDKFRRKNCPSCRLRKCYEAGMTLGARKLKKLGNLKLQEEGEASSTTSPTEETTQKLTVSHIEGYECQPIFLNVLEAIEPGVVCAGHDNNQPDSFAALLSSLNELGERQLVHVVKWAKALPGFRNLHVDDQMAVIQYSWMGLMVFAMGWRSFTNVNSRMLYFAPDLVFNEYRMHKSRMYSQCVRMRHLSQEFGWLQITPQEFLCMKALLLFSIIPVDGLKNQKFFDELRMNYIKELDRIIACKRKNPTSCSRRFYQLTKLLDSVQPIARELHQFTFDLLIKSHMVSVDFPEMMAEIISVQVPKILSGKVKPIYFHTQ
Put plainly: Binding affinity to androgen receptor by fluorescence polarization assay. The method, boiled down: as §1

For test [8], the target named is T2, Glucocorticoid receptor (Homo sapiens). Put plainly: Transactivation activity at glucocorticoid receptor in human 13D3/Huh7 cells assessed as induction of tyrosine aminotransferase activity after 24 hrs relative to Dexamethasone. The note with it: Huh-7. It is filed as cell-based. The method, boiled down: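 Human 13D3/Huh7 hepatoma cells, 20 K/well, were incubated overnight at 37 °C/5% CO2. They were then treated overnight with compounds in assay medium containing 20 μM forskolin. The reaction was stopped with KOH and A340 read. Results are % activation, with EC50 derived.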

Test [9] has the same target. In words: Transactivation activity of glucocorticoid receptor ligand binding domain expressed in human NP-1 Hela cells co-expressing GAL4 DNA binding domain by luciferase reporter gene assay relative to Dexamethasone. Type of test: cell-based. The essentials: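 HeLa NP-1 cells stably carrying a GAL4 DBD–human GR LBD chimera with a GAL4 luciferase reporter. Agonist activity was read as increased luciferase activity.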

With `CC(C)(C(=O)Nc1nccs1)[C@H](c1ccccc1)c1ccc(O)c(F)c1`, the pEC50 at Glucocorticoid receptor [1] is below 5.00; at Glucocorticoid receptor [4] it was below 5.30; on Glucocorticoid receptor [5], below 5.30; at Glucocorticoid receptor [7] it was below 5.00. For the same molecule, the Efficacy in test [2] was 12%; in test [3] it was 16%. The molecule also gave a pKi on Glucocorticoid receptor [6] of 8.34.
For `CC(=O)c1cc([C@H](c2ccccc2)C(C)(C)C(=O)Nc2nccs2)ccc1O`, the negative-log EC50 (pEC50) at Glucocorticoid receptor [1] is below 5.00; on Glucocorticoid receptor [4], below 5.30; at Glucocorticoid receptor [5], 5.63; on Glucocorticoid receptor [7] it was below 5.00. The Efficacy in test [2] is 16%. Further, the negative-log Ki (pKi) on Glucocorticoid receptor [6] was 8.14.
With `Cc1cc([C@H](c2ccccc2)C(C)(C)C(=O)Nc2nncs2)ccc1O`, the pKi on Progesterone receptor was 6.85; on Androgen receptor, below 5.40.
In the case of `CC(C)(C(=O)Nc1nncs1)[C@@H](c1ccccc1)c1ccc(O)c(Br)c1`, the pEC50 was 7.90 on Glucocorticoid receptor [1], 8.21 at Glucocorticoid receptor [4], 7.33 on Glucocorticoid receptor [5] and 7.17 on Glucocorticoid receptor [7]. The Efficacy in test [8] is 57%; in [2], 75%; in test [3], 87%; in [9], 54%. At Glucocorticoid receptor [6], the negative logarithm of the Ki (pKi) was 9.40.
As to `CC(C)(C(=O)Nc1nccs1)[C@H](c1ccccc1)c1ccc(O)cc1`, the pEC50 at Glucocorticoid receptor [1], on Glucocorticoid receptor [5] and at Glucocorticoid receptor [7] was below 5.00 in each case.
Consider `CC(C)(C(=O)Nc1nccs1)[C@@H](c1ccccc1)c1ccc(O)c(C#N)c1`, for which the negative logarithm of the EC50 (pEC50) is 6.30 on Glucocorticoid receptor [1], 6.69 at Glucocorticoid receptor [4], below 5.30 at Glucocorticoid receptor [5] and below 5.00 on Glucocorticoid receptor [7]. The figures for the Efficacy in test [8], in test [2] and in [3] were 16%, 48% and 74%, respectively. Moreover, the negative logarithm of the Ki (pKi) is 6.84 at Progesterone receptor, below 5.52 at Androgen receptor and 9.05 on Glucocorticoid receptor [6].
With `CC(C)(C(=O)Nc1nncs1)C1c2ccccc2Oc2ccccc21`, the pEC50 was below 5.30 at Glucocorticoid receptor [1], below 5.30 on Glucocorticoid receptor [4] and below 5.00 on Glucocorticoid receptor [7]. The pKi on Glucocorticoid receptor [6] was 8.22.
Regarding `CC(C)(C(=O)Nc1nccs1)C(c1ccccc1)c1ccc(O)c(F)c1` (racemic), the pEC50 is 7.29 at Glucocorticoid receptor [1], 7.42 on Glucocorticoid receptor [4], 6.71 at Glucocorticoid receptor [5] and 6.66 on Glucocorticoid receptor [7]. For the same molecule, the Efficacy in [8] is 41%; in test [2], 63%; in [3], 77%; in test [9], 39%. For the same molecule, on Glucocorticoid receptor [6], the negative-log Ki (pKi) is 9.22.
Take `CC(C)(C(=O)Nc1nccs1)C(c1ccccc1)c1ccc(O)cc1` (racemic): the pEC50 on Glucocorticoid receptor [1] is 7.21; on Glucocorticoid receptor [4], 6.90; at Glucocorticoid receptor [5], 5.59; on Glucocorticoid receptor [7], 6.06. Also, the Efficacy was determined as 20% in [8], 50% in test [2], 63% in [3] and 14% in test [9]. This molecule showed a negative-log Ki (pKi) at Glucocorticoid receptor [6] of 8.60.
In the case of `CC(C)(C(=O)Nc1nncs1)[C@@H]1c2ccccc2Oc2cc(O)ccc21`, the pEC50 was below 5.30 at Glucocorticoid receptor [1], below 5.30 on Glucocorticoid receptor [4] and below 5.00 on Glucocorticoid receptor [7]. Also, the pKi at Glucocorticoid receptor [6] is 7.23.
